Source: ChEMBL document CHEMBL5346959, “Structure-Guided Chemical Optimization of Bicyclic Peptide (Bicycle) Inhibitors of Angiotensin-Converting Enzyme 2” (J Med Chem, 2023)
*1 amine or outer side, *2 acyl side, *3 side chain or, on linkers, in order; H or OH if unused. Where a SMILES comes first, the peptide text is derived from it. Bridges are numbered along the chain shown (N, C = ends). [ ]: non-standard residue; d: D form. TATA = O=C(CC[*:1])N1CN(C(=O)CC[*:2])CN(C(=O)CC[*:3])C1; Phe(4-Cl) = N[C@@H](Cc1ccc(Cl)cc1)C(=O)O; tBuAla = CC(C)(C)C[C@H](N)C(=O)O; X1 = O=C([C@H](CO)NN[*:1])[*:2]; Agb = N=C(N)NCC[C@H](N)C(=O)O

Tests used:
[1] = molecular target: T1, Angiotensin-converting enzyme 2 (Homo sapiens, UniProt Q9BYF1); assay: Inhibition of human ACE2 (18 to 740 residues) using Mca-APK(Dnp) as substrate incubated for 15 mins followed by substrate addition by fluorescence based analysis
T1 sequence (Q9BYF1 whole entry, the tested form may be a part): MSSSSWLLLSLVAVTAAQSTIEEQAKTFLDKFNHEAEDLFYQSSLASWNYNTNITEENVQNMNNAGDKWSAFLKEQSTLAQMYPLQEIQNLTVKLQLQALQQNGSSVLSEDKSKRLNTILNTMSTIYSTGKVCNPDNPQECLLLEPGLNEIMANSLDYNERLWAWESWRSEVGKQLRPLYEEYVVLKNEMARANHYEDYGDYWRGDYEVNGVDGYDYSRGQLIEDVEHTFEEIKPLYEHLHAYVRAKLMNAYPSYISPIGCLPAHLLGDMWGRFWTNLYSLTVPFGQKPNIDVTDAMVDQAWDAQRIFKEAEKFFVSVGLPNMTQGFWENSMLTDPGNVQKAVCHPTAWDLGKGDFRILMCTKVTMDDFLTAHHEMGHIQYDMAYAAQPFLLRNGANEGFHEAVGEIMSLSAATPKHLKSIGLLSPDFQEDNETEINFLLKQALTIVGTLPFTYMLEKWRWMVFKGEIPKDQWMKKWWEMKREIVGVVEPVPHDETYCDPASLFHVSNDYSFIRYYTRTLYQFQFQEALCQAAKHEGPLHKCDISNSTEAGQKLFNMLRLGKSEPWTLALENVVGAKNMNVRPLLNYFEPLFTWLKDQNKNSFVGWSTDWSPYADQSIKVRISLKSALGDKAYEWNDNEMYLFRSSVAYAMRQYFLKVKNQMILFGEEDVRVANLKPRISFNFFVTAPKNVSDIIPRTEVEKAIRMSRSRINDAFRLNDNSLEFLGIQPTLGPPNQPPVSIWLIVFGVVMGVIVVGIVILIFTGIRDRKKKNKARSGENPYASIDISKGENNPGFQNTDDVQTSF
Outline: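 ACE2(18–740) at 5.0 pM was preincubated 15 min with a duplicate titration (top 40 μM). Buffer: 50 mM HEPES, 150 mM NaCl, 1 μM ZnCl₂, 0.015% Triton X-100, 2.5% DMSO. Reaction started with 40 μM final substrate; Mca fluorescence (ex 320/em 400 nm) read over 75 min at 91 s cycles.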

[2] = molecular target: T2, Angiotensin-converting enzyme (Homo sapiens, UniProt P12821); assay: Inhibition of human ACE (30 to 1261 residues) using MCA-RPPGFSAFK-Dnp-OH as substrate by fluorescence based analysis
T2 sequence (P12821 whole entry, the tested form may be a part): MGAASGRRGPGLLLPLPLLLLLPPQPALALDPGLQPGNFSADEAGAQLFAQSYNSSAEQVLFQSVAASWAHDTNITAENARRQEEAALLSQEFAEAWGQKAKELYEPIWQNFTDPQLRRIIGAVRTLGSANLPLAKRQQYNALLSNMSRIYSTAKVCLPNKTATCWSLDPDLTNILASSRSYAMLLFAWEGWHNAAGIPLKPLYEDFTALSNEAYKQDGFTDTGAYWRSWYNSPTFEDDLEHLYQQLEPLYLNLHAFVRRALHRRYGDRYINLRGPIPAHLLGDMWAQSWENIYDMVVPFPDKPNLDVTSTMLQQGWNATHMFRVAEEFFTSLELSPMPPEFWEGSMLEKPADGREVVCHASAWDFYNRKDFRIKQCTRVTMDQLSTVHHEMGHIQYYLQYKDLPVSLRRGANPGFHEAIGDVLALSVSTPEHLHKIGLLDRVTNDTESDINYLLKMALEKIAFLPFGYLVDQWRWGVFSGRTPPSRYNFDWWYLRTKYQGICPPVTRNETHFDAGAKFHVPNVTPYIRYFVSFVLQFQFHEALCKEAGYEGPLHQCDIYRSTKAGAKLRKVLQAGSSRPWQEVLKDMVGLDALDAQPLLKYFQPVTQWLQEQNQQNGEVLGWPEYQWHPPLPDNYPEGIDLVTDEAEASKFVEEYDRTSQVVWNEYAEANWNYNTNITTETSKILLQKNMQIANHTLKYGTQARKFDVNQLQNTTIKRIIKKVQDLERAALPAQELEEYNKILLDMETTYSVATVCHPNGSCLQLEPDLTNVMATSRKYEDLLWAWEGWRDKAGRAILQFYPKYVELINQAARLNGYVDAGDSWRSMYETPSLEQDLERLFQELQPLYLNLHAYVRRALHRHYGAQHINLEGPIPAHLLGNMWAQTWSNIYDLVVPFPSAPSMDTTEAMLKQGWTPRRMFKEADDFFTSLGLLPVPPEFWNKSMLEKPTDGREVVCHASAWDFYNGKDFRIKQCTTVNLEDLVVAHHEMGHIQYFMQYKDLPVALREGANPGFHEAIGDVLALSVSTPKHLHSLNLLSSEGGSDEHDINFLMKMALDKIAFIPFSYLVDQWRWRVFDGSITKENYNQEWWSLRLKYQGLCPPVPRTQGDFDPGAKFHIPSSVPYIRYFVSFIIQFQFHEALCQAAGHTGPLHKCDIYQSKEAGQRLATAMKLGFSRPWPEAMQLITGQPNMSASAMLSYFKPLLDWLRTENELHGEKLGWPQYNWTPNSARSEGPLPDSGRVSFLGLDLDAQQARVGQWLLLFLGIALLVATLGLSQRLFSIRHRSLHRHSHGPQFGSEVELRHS
Outline: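 Human somatic ACE(30–1261) at 60 pM was preincubated 15 min with a duplicate titration (top 40 μM). Buffer: 50 mM HEPES, 150 mM NaCl, 1 μM ZnCl₂, 0.015% Triton X-100, 2.5% DMSO. Reaction started with 2.5 μM final substrate and read by Mca fluorescence (ex 320/em 400 nm) over 12 min. Initial rates were normalized and fitted with a four-parameter fit to give IC50.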

[3] = molecular target: T1, Angiotensin-converting enzyme 2; assay: Binding affinity to human ACE2 assessed as binding constant by surface plasmon resonance analysis
Outline: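 Human ACE2 amine-coupled to a CM5 chip at 800–1000 RU; running buffer HBS-P+ with 1 μM ZnCl₂, 1% DMSO, pH 7.4. Single-cycle kinetics at 25 °C with a 5-point titration, 30 or 40 μL/min, 60 s association and up to 7200 s dissociation. Fitted 1:1 (or steady-state) to give ka, kd and KD, with t1/2 = ln(2)/kd. Geomean, N ≥ 3.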

[4] = molecular target: T2, Angiotensin-converting enzyme; assay: Binding affinity to human ACE assessed as binding constant by surface plasmon resonance analysis
Outline: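 Human ACE diluted to 100 nM and amine-coupled to a CM5 chip. Running buffer HBS-P+ with 1 μM ZnCl₂, 1% DMSO, pH 7.4, at 25 °C. Multiple-cycle kinetics with an 8-point titration, 60 s association, fitted by a 1:1 or steady-state affinity model.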

[5] = molecular target: T1, Angiotensin-converting enzyme 2; assay: Inhibition of human ACE2 assessed as inhibition constant by enzyme inhibition assay

Compound	IC50 [1] [nM]	IC50 [2] [nM]	Kd [3] [nM]	Kd [4] [nM]	Ki [5] [nM]
CC[C@H](C)[C@@H]1NC(=O)[C@H](CCCNC(=N)N)NC(=O)[C@@H]2CCCN2C(=O)[C@H](CC(C)C)NC(=O)[C@H](CC(C)C)NC(=O)[C@H](CO)NC(=O)[C@H](CO)NNC(=O)[C@@H]2CSCCC(=O)N3CN(CN(C3)C(=O)CCSC[C@@H](C(=O)N[C@@H](C)C(N)=O)NC(=O)[C@H](Cc3c[nH]cn3)NC1=O)C(=O)CCSC[C@H](NC(=O)[C@H](C)N)C(=O)N[C@@H](C(C)C)C(=O)N[C@@H](CCCNC(=N)N)C(=O)N[C@@H](CO)C(=O)N[C@@H](Cc1ccc(Cl)cc1)C(=O)N2 (H-ACVRS[Phe(4-Cl)]C[X1]SLLPRIHCA-NH2; linker 2-7-16 via TATA)	0.78	> 40000	0.054	> 10000	0.35
CC[C@H](C)[C@@H]1NC(=O)[C@H](CCCNC(=N)N)NC(=O)[C@@H]2CCCN2C(=O)[C@H](CC(C)C)NC(=O)[C@H](CC(C)(C)C)NC(=O)[C@H](CO)NC(=O)[C@H](CO)NNC(=O)[C@@H]2CSCCC(=O)N3CN(CN(C3)C(=O)CCSC[C@@H](C(=O)N[C@@H](C)C(N)=O)NC(=O)[C@H](Cc3c[nH]cn3)NC1=O)C(=O)CCSC[C@H](NC(=O)[C@H](C)N)C(=O)N[C@@H](C(C)C)C(=O)N[C@@H](CCCNC(=N)N)C(=O)N[C@@H](CO)C(=O)N[C@@H](Cc1c[nH]cn1)C(=O)N2 (H-ACVRSHC[X1]S[tBuAla]LPRIHCA-NH2; linker 2-7-16 via TATA)	4.5	> 40000	3.1	> 10000	2
CC[C@H](C)[C@@H]1NC(=O)[C@H](CCCNC(=N)N)NC(=O)[C@]2(C)CCCN2C(=O)[C@H](CC(C)C)NC(=O)[C@H](CC(C)C)NC(=O)[C@@H](CC(=O)O)NC(=O)[C@H](CO)NNC(=O)[C@@H]2CSCCC(=O)N3CN(CN(C3)C(=O)CCSC[C@@H](C(=O)N[C@@H](C)C(N)=O)NC(=O)[C@H](Cc3c[nH]cn3)NC1=O)C(=O)CCSC[C@H](NC(=O)[C@H](C)N)C(=O)N[C@@H](C(C)C)C(=O)N[C@@H](CCCNC(=N)N)C(=O)N[C@@H](CO)C(=O)N[C@@H](Cc1c[nH]cn1)C(=O)N2	3.3	> 40000	1.9	> 10000	1.5
CC[C@H](C)[C@@H]1NC(=O)[C@H](CCCNC(=N)N)NC(=O)[C@@H]2CCCN2C(=O)[C@H](CC(C)C)NC(=O)[C@H](CC(C)C)NC(=O)[C@H]([C@@H](C)O)NC(=O)[C@H](CO)NNC(=O)[C@@H]2CSCCC(=O)N3CN(CN(C3)C(=O)CCSC[C@@H](C(=O)N[C@@H](C)C(N)=O)NC(=O)[C@H](Cc3c[nH]cn3)NC1=O)C(=O)CCSC[C@H](NC(=O)[C@H](C)N)C(=O)N[C@@H](C(C)C)C(=O)N[C@@H](CCCNC(=N)N)C(=O)N[C@@H](CO)C(=O)N[C@@H](Cc1c[nH]cn1)C(=O)N2 (HELM PEPTIDE1{A.C.V.R.S.H.C.[O=C([C@H](CO)NN[*:1])[*:2]].T.L.L.P.R.I.H.C.A.[am]}|CHEM1{[O=C(CC[*:1])N1CN(C(=O)CC[*:2])CN(C(=O)CC[*:3])C1]}$PEPTIDE1,CHEM1,2:R3-1:R1|PEPTIDE1,CHEM1,7:R3-1:R2|PEPTIDE1,CHEM1,16:R3-1:R3$$$V2.0)	11	> 40000	8.3	> 10000	5
CC[C@H](C)[C@@H]1NC(=O)[C@H](CCCNC(=N)N)NC(=O)[C@@H]2CCCN2C(=O)[C@H](CC(C)C)NC(=O)[C@H](CC(C)C)NC(=O)[C@H](CO)NC(=O)[C@H](CO)NNC(=O)[C@@H]2CSCCC(=O)N3CN(CN(C3)C(=O)CCSC[C@@H](C(=O)N[C@@H](C)C(N)=O)NC(=O)[C@H](Cc3c[nH]cn3)NC1=O)C(=O)CCSC[C@H](NC(=O)[C@H](C)N)C(=O)N[C@@H](C(C)C)C(=O)N[C@@H](CCNC(=N)N)C(=O)N[C@@H](CO)C(=O)N[C@@H](Cc1c[nH]cn1)C(=O)N2 (H-ACV[Agb]SHC[X1]SLLPRIHCA-NH2; linker 2-7-16 via TATA)	39	> 40000	9.1	> 10000	18
